Experimental data published in ChEMBL document CHEMBL3091303, “1,3-Dialkyl-substituted tetrahydropyrimido[1,2-f]purine-2,4-diones as multiple target drugs for the potential treatment of neurodegenerative diseases” (Bioorg Med Chem, 2013).

Legend:
[1] = target: T1, Amine oxidase [flavin-containing] A (Homo sapiens, UniProt P21397); test: Inhibition of human MAO-A
T1 sequence (P21397 whole entry): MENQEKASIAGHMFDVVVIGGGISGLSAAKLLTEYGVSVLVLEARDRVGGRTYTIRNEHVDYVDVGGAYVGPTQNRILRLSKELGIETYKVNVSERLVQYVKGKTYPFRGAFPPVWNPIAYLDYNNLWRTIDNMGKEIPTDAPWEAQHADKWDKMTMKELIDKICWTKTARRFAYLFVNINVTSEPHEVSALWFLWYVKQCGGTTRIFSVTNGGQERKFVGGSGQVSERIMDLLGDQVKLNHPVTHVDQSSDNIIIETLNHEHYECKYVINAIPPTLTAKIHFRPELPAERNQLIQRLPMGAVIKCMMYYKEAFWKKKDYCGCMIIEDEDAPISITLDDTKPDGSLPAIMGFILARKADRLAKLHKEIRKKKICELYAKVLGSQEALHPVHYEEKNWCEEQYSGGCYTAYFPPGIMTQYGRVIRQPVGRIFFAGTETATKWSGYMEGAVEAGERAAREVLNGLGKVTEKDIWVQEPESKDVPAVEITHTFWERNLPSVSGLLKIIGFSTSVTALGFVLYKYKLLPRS
Outline: (§1)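 Human MAO-A and MAO-B inhibition, screened first at a test concentration of 10 µM.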

Adenosine receptor A3 [2] = target: T2, Adenosine receptor A3 (Rattus norvegicus, UniProt P28647); test: Binding affinity to rat adenosine A3 receptor
T2 sequence (P28647 whole entry): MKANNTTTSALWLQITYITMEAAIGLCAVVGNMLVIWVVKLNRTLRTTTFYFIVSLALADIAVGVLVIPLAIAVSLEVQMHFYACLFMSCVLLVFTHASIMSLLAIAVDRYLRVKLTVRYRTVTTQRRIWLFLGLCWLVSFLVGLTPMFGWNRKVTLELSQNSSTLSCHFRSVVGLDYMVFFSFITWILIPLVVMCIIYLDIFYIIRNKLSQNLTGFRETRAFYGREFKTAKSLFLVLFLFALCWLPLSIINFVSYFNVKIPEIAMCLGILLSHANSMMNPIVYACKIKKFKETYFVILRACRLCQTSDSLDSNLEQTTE

[3] = target: T3, Amine oxidase [flavin-containing] B (Homo sapiens, UniProt P27338); test: Inhibition of human MAO-B
T3 sequence (P27338 whole entry): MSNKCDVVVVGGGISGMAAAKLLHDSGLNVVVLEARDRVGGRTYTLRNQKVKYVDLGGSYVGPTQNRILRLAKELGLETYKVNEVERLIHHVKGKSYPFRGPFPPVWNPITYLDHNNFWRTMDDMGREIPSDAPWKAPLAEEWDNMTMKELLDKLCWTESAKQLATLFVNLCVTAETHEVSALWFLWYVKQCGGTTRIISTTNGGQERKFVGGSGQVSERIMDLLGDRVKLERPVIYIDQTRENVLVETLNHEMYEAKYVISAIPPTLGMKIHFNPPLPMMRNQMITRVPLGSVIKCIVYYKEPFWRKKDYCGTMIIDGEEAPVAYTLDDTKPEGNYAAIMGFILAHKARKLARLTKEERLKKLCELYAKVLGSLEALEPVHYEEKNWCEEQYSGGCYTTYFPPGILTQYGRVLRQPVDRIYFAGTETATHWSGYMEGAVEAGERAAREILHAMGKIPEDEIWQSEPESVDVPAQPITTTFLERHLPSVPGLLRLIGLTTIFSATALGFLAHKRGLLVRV

Adenosine receptor A1 [4] = target: T4, Adenosine receptor A1 (Rattus norvegicus, UniProt P25099); test: Binding affinity to rat adenosine A1 receptor
T4 sequence (P25099 whole entry): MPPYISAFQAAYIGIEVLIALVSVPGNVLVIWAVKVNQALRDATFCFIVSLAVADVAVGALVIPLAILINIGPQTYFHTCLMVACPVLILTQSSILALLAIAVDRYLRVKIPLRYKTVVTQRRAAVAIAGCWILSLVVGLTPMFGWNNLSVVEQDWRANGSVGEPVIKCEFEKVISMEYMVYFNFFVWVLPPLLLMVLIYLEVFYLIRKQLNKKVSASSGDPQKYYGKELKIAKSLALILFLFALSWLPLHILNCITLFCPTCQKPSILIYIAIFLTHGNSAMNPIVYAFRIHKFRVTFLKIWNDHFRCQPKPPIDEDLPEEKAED

Adenosine receptor A3 [5] = target: T5, Adenosine receptor A3 (Homo sapiens, UniProt P0DMS8); test: Displacement of [3H]PSB-11 from human adenosine A3 receptor expressed in CHO cells; assay type: cell-based
T5 sequence (P0DMS8 whole entry): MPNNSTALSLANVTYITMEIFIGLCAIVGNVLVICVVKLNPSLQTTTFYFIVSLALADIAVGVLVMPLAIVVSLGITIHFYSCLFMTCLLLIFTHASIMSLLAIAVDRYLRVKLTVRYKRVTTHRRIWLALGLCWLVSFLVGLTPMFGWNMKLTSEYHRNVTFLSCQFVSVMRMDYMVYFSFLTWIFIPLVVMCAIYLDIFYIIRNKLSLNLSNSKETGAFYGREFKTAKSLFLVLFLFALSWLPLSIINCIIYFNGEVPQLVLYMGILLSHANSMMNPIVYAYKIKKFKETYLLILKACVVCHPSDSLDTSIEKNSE

Adenosine receptor A2a [6] = target: T6, Adenosine receptor A2a (Rattus norvegicus, UniProt P30543); test: Displacement of [3H]MSX-2 from adenosine A2A receptor in rat brain striatum; assay type: tissue-based
Adenosine receptor A2a [7] = target: T6, Adenosine receptor A2a; test: Binding affinity to rat adenosine A2A receptor
[8] = target: T7, MAO-A (amine oxidase [flavin-containing] A) (Homo sapiens, UniProt P21397); test: Inhibition of human MAO-A at 10 uM relative to control; outline: as §1
T7 sequence (P21397 whole entry): T1 sequence (P21397 whole entry)

Adenosine receptor A1 [9] = target: T4, Adenosine receptor A1; test: Displacement of [3H]CCPA from adenosine A1 receptor in rat brain cortex; assay type: tissue-based
Outline: (§2)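 Radioligand binding to rat A1 receptors in rat brain cortical membrane preparations. Values are given as Ki, or as % inhibition of radioligand binding at the indicated concentration.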

Adenosine receptor A1 [10] = target: T8, Adenosine receptor A1 (Homo sapiens, UniProt P30542); test: Displacement of [3H]CCPA from human adenosine A1 receptor expressed in CHO cells; assay type: cell-based
T8 sequence (P30542 whole entry): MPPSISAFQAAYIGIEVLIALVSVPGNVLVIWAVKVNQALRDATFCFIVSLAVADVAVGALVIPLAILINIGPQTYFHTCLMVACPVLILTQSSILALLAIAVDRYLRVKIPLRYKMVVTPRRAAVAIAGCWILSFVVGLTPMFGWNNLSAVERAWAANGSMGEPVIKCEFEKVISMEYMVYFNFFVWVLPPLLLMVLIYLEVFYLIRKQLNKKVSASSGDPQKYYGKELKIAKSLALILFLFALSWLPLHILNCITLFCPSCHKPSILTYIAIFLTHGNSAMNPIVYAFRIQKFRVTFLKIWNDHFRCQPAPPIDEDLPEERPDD
Outline: (§3)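 Radioligand binding to human receptors recombinantly expressed in Chinese hamster ovary (CHO) cells. Results are Ki, or % inhibition of radioligand binding at the indicated concentration.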

Adenosine receptor A2a [11] = target: T9, Adenosine receptor A2a (Homo sapiens, UniProt P29274); test: Binding affinity to human adenosine A2A receptor
Adenosine receptor A2b [12] = target: T10, Adenosine receptor A2b (Homo sapiens, UniProt P29275); test: Binding affinity to human adenosine A2B receptor
T10 sequence (P29275 whole entry): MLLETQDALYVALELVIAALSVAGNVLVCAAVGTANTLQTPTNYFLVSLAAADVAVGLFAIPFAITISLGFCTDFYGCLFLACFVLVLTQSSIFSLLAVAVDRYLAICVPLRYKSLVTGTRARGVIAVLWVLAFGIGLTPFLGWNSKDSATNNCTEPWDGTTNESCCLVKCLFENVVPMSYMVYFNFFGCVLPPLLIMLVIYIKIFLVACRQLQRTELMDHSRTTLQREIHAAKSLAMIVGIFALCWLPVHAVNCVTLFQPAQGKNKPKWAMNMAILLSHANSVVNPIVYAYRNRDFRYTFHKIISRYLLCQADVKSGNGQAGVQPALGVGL

Adenosine receptor A3 [13] = target: T5, Adenosine receptor A3; test: Binding affinity to human adenosine A3 receptor
Adenosine receptor A1 [14] = target: T8, Adenosine receptor A1; test: Binding affinity to human adenosine A1 receptor
Adenosine receptor A2b [15] = target: T10, Adenosine receptor A2b; test: Displacement of [3H]PSB-603 from human adenosine A2B receptor
Adenosine receptor A2a [16] = target: T9, Adenosine receptor A2a; test: Displacement of [3H]MSX-2 from human adenosine A2A receptor expressed in CHO cells; assay type: cell-based; outline: as §3
[17] = target: T11, MAO-B (amine oxidase [flavin-containing] B) (Homo sapiens, UniProt P27338); test: Inhibition of human MAO-B at 10 uM relative to control; outline: as §1
T11 sequence (P27338 whole entry): T3 sequence (P27338 whole entry)

[18] = target: T12, Adenosine receptor A2b (Homo sapiens) (UniProt P29275); test: Displacement of [3H]PSB-603 from human adenosine A2B receptor relative to control; parameters: concentration or dose not given beside the values; settings: concentration not given here
T12 sequence (whole entry): T10 sequence (P29275 whole entry)

[19] = target: T13, Adenosine receptor A3 (Homo sapiens) (UniProt P0DMS8); test: Displacement of [3H]PSB-11 from human adenosine A3 receptor expressed in CHO cells relative to control; assay type: cell-based; parameters: concentration or dose not given beside the values; settings: concentration not given here
T13 sequence (whole entry): T5 sequence (P0DMS8 whole entry)

[20] = Ratio of Ki for human adenosine A1 receptor to Ki for adenosine A1 receptor in rat brain cortex; assay type: tissue-based
[21] = target: T14, Adenosine receptor A1 (Rattus norvegicus) (UniProt P25099); test: Displacement of [3H]CCPA from adenosine A1 receptor in rat brain cortex relative to control; assay type: tissue-based; parameters: concentration or dose not given beside the values; settings: concentration not given here; outline: as §2
T14 sequence (whole entry): T4 sequence (P25099 whole entry)

[22] = target: Adenosine receptor A2a (Rattus norvegicus) (UniProt P30543); test: Displacement of [3H]MSX-2 from adenosine A2A receptor in rat brain striatum relative to control; assay type: tissue-based; parameters: concentration or dose not given beside the values; settings: concentration not given here
Outline: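 Radioligand binding to rat A2A receptors in rat brain striatal membrane preparations, reported as % inhibition of radioligand binding at the indicated concentration.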

[23] = target: T15, Adenosine receptor A1 (Homo sapiens) (UniProt P30542); test: Displacement of [3H]CCPA from human adenosine A1 receptor expressed in CHO cells relative to control; assay type: cell-based; settings: concentration not given here; outline: as §3
T15 sequence (whole entry): T8 sequence (P30542 whole entry)

T6 sequence (P30543 whole entry): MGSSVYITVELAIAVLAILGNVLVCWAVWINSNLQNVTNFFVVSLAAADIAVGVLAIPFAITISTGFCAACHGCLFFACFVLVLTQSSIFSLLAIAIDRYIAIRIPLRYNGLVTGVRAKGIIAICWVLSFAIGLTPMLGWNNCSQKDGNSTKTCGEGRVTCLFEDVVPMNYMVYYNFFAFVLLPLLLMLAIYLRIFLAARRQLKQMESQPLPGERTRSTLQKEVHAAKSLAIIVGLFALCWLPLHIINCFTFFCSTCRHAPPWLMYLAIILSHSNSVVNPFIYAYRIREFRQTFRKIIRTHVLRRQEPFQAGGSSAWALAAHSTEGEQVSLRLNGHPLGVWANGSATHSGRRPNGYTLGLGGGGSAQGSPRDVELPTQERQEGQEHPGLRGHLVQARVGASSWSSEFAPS
T9 sequence (P29274 whole entry): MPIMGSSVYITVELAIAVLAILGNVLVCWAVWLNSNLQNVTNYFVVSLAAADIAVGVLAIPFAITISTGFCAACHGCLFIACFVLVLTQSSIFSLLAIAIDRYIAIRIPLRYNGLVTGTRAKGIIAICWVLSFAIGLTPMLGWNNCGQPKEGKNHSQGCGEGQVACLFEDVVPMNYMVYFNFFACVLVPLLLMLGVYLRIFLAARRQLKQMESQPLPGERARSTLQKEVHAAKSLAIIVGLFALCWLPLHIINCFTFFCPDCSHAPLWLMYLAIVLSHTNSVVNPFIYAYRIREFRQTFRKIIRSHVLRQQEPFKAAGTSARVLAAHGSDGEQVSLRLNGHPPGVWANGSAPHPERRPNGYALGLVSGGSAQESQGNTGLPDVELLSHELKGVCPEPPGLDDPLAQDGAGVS
Sequence of Adenosine receptor A2a (Rattus norvegicus) (P30543 whole entry): as the sequence (P30543 whole entry) above

| SMILES | IC50 [1] | IC50 [3] | Ki (Adenosine receptor A1 [4]) | Ki (Adenosine receptor A3 [5]) | Ki (Adenosine receptor A2a [6]) | Ki (Adenosine receptor A2a [7]) | inhibition at 10 µM [8] | Ki (Adenosine receptor A1 [9]) | Ki (Adenosine receptor A1 [10]) | Ki (Adenosine receptor A2b [15]) | inhibition at 10 µM [17] | inhibition [18] | inhibition [19] | inhibition [21] | also measured |
| --- | --- | --- | --- | --- | --- | --- | --- | --- | --- | --- | --- | --- | --- | --- | --- |
| C#CCn1c(=O)c2c(ncn2C)n(C)c1=O | > 10 µM | > 10 µM | 11 µM | > 10 µM | 5.6 µM | 5600 nM | 3% | 11 µM |  |  |  |  |  |  | Ki (Adenosine receptor A3 [2]): > 10 µM |
| C#CCn1c(=O)c2c(nc3n2CCCN3c2cccc(OC)c2)n(C)c1=O |  | > 10 µM |  | > 1 µM | 3.03 µM |  |  | 0.469 µM | 9.49 µM | > 1000 nM | 36% | 8% | 20% |  | Ratio Ki [20]: > 10 |
| Cn1c(=O)c2c(nc3n2CCCN3CC(=O)N2CCN(c3ccc(Cl)cc3)CC2)n(C)c1=O | > 10 µM | 2.2 µM |  | > 1 µM | > 10 µM |  | 13% | > 1.5 µM |  | > 1000 nM | 60% | -7% | 24% | 0% | inhibition [22]: 39% |

Further lines, with some results ahead:

| IC50 [1] | IC50 [3] | Ki (Adenosine receptor A1 [4]) | Ki (Adenosine receptor A3 [5]) | Ki (Adenosine receptor A2a [6]) | Ki (Adenosine receptor A2a [7]) | inhibition at 10 µM [8] | Ki (Adenosine receptor A1 [9]) | Ki (Adenosine receptor A1 [10]) | Ki (Adenosine receptor A2b [15]) | inhibition at 10 µM [17] | inhibition [18] | inhibition [19] | inhibition [21] | SMILES | also measured |
| --- | --- | --- | --- | --- | --- | --- | --- | --- | --- | --- | --- | --- | --- | --- | --- |
|  |  | > 25 µM | 13.3 µM |  | 147 nM |  | > 25 µM | 16.7 µM | 10000 nM |  |  |  |  | Cn1c(=O)c2c(nc3n2CCCN3c2ccc(F)cc2)n(C)c1=O | Ki (Adenosine receptor A2a [11]): 1880 nM; Ki (Adenosine receptor A2b [12]): 10 µM; Ki (Adenosine receptor A3 [13]): 13.3 µM; Ki (Adenosine receptor A1 [14]): 16.7 µM; Ki (Adenosine receptor A2a [16]): 1180 nM |
| > 10 µM | 10 µM |  | > 10 µM | 1.21 µM |  | 6% | ≥ 25 µM | 10 µM | > 1000 nM | 6% | 10% | 15% | 47% | Cn1c(=O)c2c(nc3n2CCCN3c2ccc(Cl)cc2)n(C)c1=O | inhibition [23]: 30% |
